From publication PMC8682764 (Nucleic Acids Research, 2021)
Where a SMILES comes first, the peptide text is derived from it. Bridges are numbered along the chain shown (N, C = ends). [ ]: non-standard residue; d: D form. The star is where a group is joined. d(αMeK) = C[C@@](N)(CCCCN)C(=O)O; dPhg = N[C@@H](C(=O)O)c1ccccc1; Isobutyryl = CC(C)C(=O)*; Abu = CC[C@H](N)C(=O)O

Columns and labels:
[1] = test system: WDR5 / MBP-LANAΔ33–888 interaction; assay: Co-precipitation of WDR5 with MBP-LANAΔ33–888; type: binding; conditions: co-precipitation with MBP-LANAΔ33–888, Coomassie blue detection
[2] = test system: WDR5 WIN binding pocket / MLL1-WDR5 interaction; conditions: cited from earlier work
[3] = test system: WDR5 in LANA/MLL1 complex; assay: Co-precipitation of ASH2L, RbBP5, WDR5 or MLL1-SET with MBP-LANAΔ33–888; type: binding; conditions: co-precipitation with MBP-LANAΔ33–888, immunoblot
[4] = test system: MLL1; assay: Co-IP of GFP-LANA regions with MLL1; type: binding; conditions: co-IP after expression in 293T cells, anti-Flag
How it was run: (§1)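 Incubated overnight at 4°C with anti-Flag M2 (2 μg) agarose beads. Beads washed 3–6 times in lysis buffer and eluted in SDS buffer. Proteins resolved by SDS-PAGE and detected by western blot.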

[5] = test system: WDR5; assay: Co-IP of GFP-LANA regions with Flag-WDR5; type: binding; conditions: co-IP after expression in 293T cells, anti-Flag
How it was run: as §1

Molecule | effect on WDR5-LANA interaction [1] | MLL1-WDR5 interaction inhibition [2] | exclusion of WDR5 from LANA/MLL1 complex [3] | interaction with MLL1 [4] | interaction with WDR5 [5]
CC[C@@H]1NC(=O)[C@H](CCCN=C(N)N)NC(=O)[C@](C)(NC(=O)C(C)C)CCCCNC(=O)[C@@H](c2ccccc2)NC1=O [MM-401] (Isobutyryl-[d(αMeK)]R[Abu][dPhg]; lactam 1-C) | blocked the interaction of WDR5 with LANA | occupies the WDR5 WIN binding pocket and thereby inhibits MLL1-WDR5 interaction | excluded nearly all WDR5 from the LANA/MLL1 complex | – | –
LANA 779–1049: GFP-LANA fragment 779–1049 (protein, left off: GFP, end not stated, kept) QEQELEEQEQELEEQEQELEEQEQELEEQEQELEEQEQELEEQEQELEEQEQELEEQEQELEEQEVEEQEQEVEEQEQEQEEQELEEVEEQEQEQEEQEEQELEEVEEQEEQELEEVEEQEEQELEEVEEQEQQELEEVEEQEQQGVEQQEQETVEEPIILHGSSSEDEMEVDYPVVSTHEQIASSPPGDNTPDDDPQPGPSREYRYVLRTSPPHRPGVRMRRVPVTHPKKPHPRYQQPPVPYRQIDDCPAKARPQHIFYRRFLGKDGRRD | – | – | – | did not | interacted with LANA 779–1049
